Assay results as given in ChEMBL document CHEMBL3227981, “Studies on biologically active nucleosides and nucleotides. 5. Synthesis and antitumor activity of some 2,2'-anhydro-1-(3',5'-di-O-acyl-beta-D-arabinofuranosyl)cytosine salts and 2,2'-anhydro-1-(3'-O-acyl-beta-D-arabinofuranoxyl)cytosine 5'-phosphates” (J Med Chem, 1979).

Assays:
L1210 [1] = assay: Antitumor activity against mouse L1210 cells allografted in BDF1 mouse assessed as increase of host life span at 25 mg/kg, ip qd for 5 days; assay type: functional; conditions: route intraperitoneal
How it was run: (§1)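 BDF1 mice were given 1×10^5 L1210 cells ip. Compound was dissolved or suspended in 0.9% NaCl with 0.1% HCO-60 and given ip daily for 5 days, starting 24 h after inoculation. Groups had 6–10 mice. ILS = (T/C − 1) × 100, from mean survival time of treated versus control mice, observed over 60 days.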

L1210 [2] = assay: Antitumor activity against mouse L1210 cells allografted in BDF1 mouse assessed as increase of host life span at 100 mg/kg, ip qd for 5 days; assay type: functional; conditions: route intraperitoneal; how it was run: as §1
L1210 [3] = assay: Antitumor activity against mouse L1210 cells allografted in BDF1 mouse assessed as increase of host life span at 200 mg/kg, po qd for 5 days; assay type: functional
How it was run: (§2)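 L1210 cells (1×10^5) were implanted ip in BDF1 mice. Oral dosing began 24 h later and ran once daily for 5 days, with compound in 0.9% saline containing 0.1% HCO-60 as solution or suspension. Six to ten mice per group. Percent ILS was (T/C − 1) × 100 on mean survival time, with a 30-day observation period.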

[4] = Toxicity in ip dosed ICR mouse up to 3 weeks; assay type: organism-based; conditions: in vivo
How it was run: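 Maximum tolerated dose was set from a single ip injection into three female ICR mice weighing 20–21 g, followed by 3 weeks of observation.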

L1210 [5] = assay: Antitumor activity against mouse L1210 cells allografted in BDF1 mouse assessed as increase of host life span at 6.25 mg/kg, ip qd for 5 days; assay type: functional; conditions: route intraperitoneal; how it was run: as §1
L1210 [6] = assay: Antitumor activity against mouse L1210 cells allografted in BDF1 mouse assessed as increase of host life span at 100 mg/kg, po qd for 5 days; assay type: functional; how it was run: as §2

Row | SMILES | Activity (L1210 [1]) | Activity (L1210 [2]) | Activity (L1210 [3]) | MTD at 504 h [4] | Activity (L1210 [5]) | Activity (L1210 [6])
1 | Cl.N=c1ccn2c(n1)O[C@@H]1[C@H](OC(=O)c3ccc(F)cc3)[C@@H](COC(=O)c3ccc(F)cc3)O[C@H]12 | 10% | 47.4% | 38.5% | 500 mg/kg | – | –
2 | CCCCCCCCCCCCOCCC(=O)OC[C@H]1O[C@@H]2[C@H](Oc3nc(=N)ccn32)[C@@H]1OC(=O)CCOCCCCCCCCCCCC.Cl | 118% | >595% | – | 500 mg/kg | 30.8% | –
3 | CCCC(=O)NCCCCCCCCCCC(=O)OC[C@H]1O[C@@H]2[C@H](Oc3nc(=N)ccn32)[C@@H]1OC(=O)CCCCCCCCCCNC(=O)CCC.Cl | 51.3% | 92.3% | – | 500 mg/kg | 20.5% | –
4 | Cl.N=c1ccn2c(n1)O[C@@H]1[C@H](OC(=O)CCNC(=O)c3ccccc3)[C@@H](COC(=O)CCNC(=O)c3ccccc3)O[C@H]12 | 2.6% | 32.1% | – | – | – | –
5 | Cc1ccc(S(=O)(=O)NCCC(=O)OC[C@H]2O[C@@H]3[C@H](Oc4nc(=[NH2+])ccn43)[C@@H]2OC(=O)CCNS(=O)(=O)c2ccc(C)cc2)cc1.F[B-](F)(F)F | 15% | 47.5% | – | – | – | –
6 | Cl.N=c1ccn2c(n1)O[C@@H]1[C@H](OC(=O)c3cccc(Cl)c3)[C@@H](COC(=O)c3cccc(Cl)c3)O[C@H]12 | 28.2% | – | 38.5% | < 300 mg/kg | – | –
7 | C=CCCCCCCCCC(=O)OC[C@H]1O[C@@H]2[C@H](Oc3nc(=N)ccn32)[C@@H]1OC(=O)CCCCCCCCC=C.Cl | 51.3% | 97.5% | – | 300 mg/kg | 17.9% | –
8 | Cl.N=c1ccn2c(n1)O[C@@H]1[C@H](O)[C@@H](CO)O[C@H]12 | 42.3% | 76.9% | 69.2% | 3000 mg/kg | – | 32.5%
9 | Cc1ccc(S(=O)(=O)NCCCCCCCCCCC(=O)OC[C@H]2O[C@@H]3[C@H](Oc4nc(=[NH2+])ccn43)[C@@H]2OC(=O)CCCCCCCCCCNS(=O)(=O)c2ccc(C)cc2)cc1.F[B-](F)(F)F | 90% | 140% | – | 500 mg/kg | 12.5% | –
10 | F[B-](F)(F)F.[NH2+]=c1ccn2c(n1)O[C@@H]1[C@H](OC(=O)c3cccc4ccccc34)[C@@H](COC(=O)c3cccc4ccccc34)O[C@H]12 | 35.5% | 82.1% | – | 500 mg/kg | – | –
11 | Cc1ccc(C(=O)OC[C@H]2O[C@@H]3[C@H](Oc4nc(=N)ccn43)[C@@H]2OC(=O)c2ccc(C)cc2)cc1.Cl | 37.3% | 81.3% | 30.7% | 750 mg/kg | – | 14.7%
12 | CCOc1ccc(C(=O)OC[C@H]2O[C@@H]3[C@H](Oc4nc(=N)ccn43)[C@@H]2OC(=O)c2ccc(OCC)cc2)cc1.Cl | 33.3% | 67.5% | – | 500 mg/kg | – | –
13 | Cl.N=c1ccn2c(n1)O[C@@H]1[C@H](OC(=O)/C=C/c3ccco3)[C@@H](COC(=O)/C=C/c3ccco3)O[C@H]12 | 20% | 54.7% | 26.7% | 300 mg/kg | – | 20%
14 | F[B-](F)(F)F.[NH2+]=c1ccn2c(n1)O[C@@H]1[C@H](OC(=O)CCCCCCCCCCNC(=O)c3ccccc3)[C@@H](COC(=O)CCCCCCCCCCNC(=O)c3ccccc3)O[C@H]12 | 100% | >292.3% | – | 500 mg/kg | 38.5% | –
15 | CCOCCC(=O)OC[C@H]1O[C@@H]2[C@H](Oc3nc(=N)ccn32)[C@@H]1OC(=O)CCOCC.Cl | 15.4% | 57.5% | – | – | – | –
16 | CCCCCCCOCCC(=O)OC[C@H]1O[C@@H]2[C@H](Oc3nc(=N)ccn32)[C@@H]1OC(=O)CCOCCCCCCC.Cl | 28.2% | – | – | 100 mg/kg | – | –
17 | Cl.N=c1ccn2c(n1)O[C@@H]1[C@H](OC(=O)c3ccc(Cl)cc3)[C@@H](COC(=O)c3ccc(Cl)cc3)O[C@H]12 | 31.3% | 105.1% | 21.8% | 750 mg/kg | – | –
18 | CCCCCCCCCCCCCCCC(=O)O[C@H]1[C@H]2Oc3nc(=N)ccn3[C@@H]2O[C@@H]1COP(=O)(O)O | 116.4% | >441.1% | 43% | 500 mg/kg | 27.4% | –
19 | CC(C)(C)C(=O)O[C@H]1[C@H]2Oc3nc(=N)ccn3[C@@H]2O[C@@H]1COC(=O)CCCCCCC(=O)OC[C@H]1O[C@@H]2[C@H](Oc3nc(=N)ccn32)[C@@H]1OC(=O)C(C)(C)C.Cl | 25% | – | 41% | < 300 mg/kg | – | –
20 | F[B-](F)(F)F.[NH2+]=c1ccn2c(n1)O[C@@H]1[C@H](OC(=O)CCCCCCCCCCN3C(=O)c4ccccc4C3=O)[C@@H](COC(=O)CCCCCCCCCCN3C(=O)c4ccccc4C3=O)O[C@H]12 | 76.9% | >510.3% | – | 500 mg/kg | 23.1% | –
21 | Cl.N=c1ccn2c(n1)O[C@@H]1[C@H](OC(=O)CCCCCCCCCCBr)[C@@H](COC(=O)CCCCCCCCCCBr)O[C@H]12 | 61.5% | 145.9% | – | 300 mg/kg | 12.8% | –
22 | CCCCCCCCOc1ccc(C(=O)OC[C@H]2O[C@@H]3[C@H](Oc4nc(=N)ccn43)[C@@H]2OC(=O)c2ccc(OCCCCCCCC)cc2)cc1.Cl | – | 12.8% | – | 300 mg/kg | – | –
23 | F[B-](F)(F)F.[NH2+]=c1ccn2c(n1)O[C@@H]1[C@H](OC(=O)CCN3C(=O)c4ccccc4C3=O)[C@@H](COC(=O)CCN3C(=O)c4ccccc4C3=O)O[C@H]12 | 2.6% | 39.7% | – | – | – | –
24 | F[B-](F)(F)F.[NH2+]=c1ccn2c(n1)O[C@@H]1[C@H](OC(=O)CCCl)[C@@H](COC(=O)CCCl)O[C@H]12 | – | – | 38.5% | – | – | 9%
25 | CCOC(=O)CCC(=O)OC[C@H]1O[C@@H]2[C@H](Oc3nc(=N)ccn32)[C@@H]1OC(=O)CCC(=O)OCC.Cl | 12.4% | 35.4% | – | > 1000 mg/kg | – | 21.6%
26 | F[B-](F)(F)F.[NH2+]=c1ccn2c(n1)O[C@@H]1[C@H](OC(=O)CCCCCN3C(=O)c4ccccc4C3=O)[C@@H](COC(=O)CCCCCN3C(=O)c4ccccc4C3=O)O[C@H]12 | 23.1% | 60.3% | – | 300 mg/kg | – | –
27 | CCCCCCCC(=O)O[C@H]1[C@H]2Oc3nc(=N)ccn3[C@@H]2O[C@@H]1COP(=O)(O)O | 50.7% | 76% | 50.7% | 500 mg/kg | 6.3% | –
28 | CCOC(=O)CCCCCCCCCCCCCCC(=O)OC[C@H]1O[C@@H]2[C@H](Oc3nc(=N)ccn32)[C@@H]1OC(=O)CCCCCCCCCCCCCCC(=O)OCC.Cl | 10.7% | 37.3% | – | – | – | 6.7%
29 | CC(=O)O[C@H]1[C@H]2Oc3nc(=N)ccn3[C@@H]2O[C@@H]1COP(=O)(O)O | 30.7% | 57.3% | 46.9% | > 1500 mg/kg | – | 13.3%
30 | Cl.N=c1ccn2c(n1)O[C@@H]1[C@H](OC(=O)c3ccccc3Cl)[C@@H](COC(=O)c3ccccc3Cl)O[C@H]12 | 25.6% | – | 28.2% | < 300 mg/kg | – | –
